Experiment: Toxicity liver stage against HepG2, at 10uM
Format: cell-based
Design: test concentration 10 uM, cell line HepG2-A16-CD81EGFP
Settings: human, HepG2-A16-CD81EGFP cells; read-out: INHIBITION
In short: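 Uninfected HepG2-A16-CD81EGFP cells, 3 × 10^3 per well, 1536-well, plated on prespotted compound at 10 μM final, parasite-free screening media added to match infected plates; puromycin 10 μM positive, DMSO 0.5% negative; run in parallel with 48 h PbLuc assay at 37 °C, 5% CO2; viability by CellTiter-Glo luminescence, normalized to controls.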

| Compound | cytotoxicity at 10 µM [%] |
| --- | --- |
| Cc1ccc(-c2c[nH]c([C@@H]3COCCN3Cc3ncc[nH]3)n2)cc1 | 0.835 |
| CN1CCN(S(=O)(=O)c2cccc(F)c2)c2ccccc21 | 38.5 |
| CO[C@@H]1CN(c2ccccc2)S(=O)(=O)[C@@]12CCN(Cc1ccccc1)C2 | 3.51 |
| COc1cccc(OC)c1CN1CC(O)CN(S(C)(=O)=O)CC1=O (centres undefined) | -82.6 |
| COc1ccc(-c2noc(C(N)CCSC)n2)cc1OC (centres undefined) | 11.2 |
| CSCC[C@@H](CO)NC(=O)c1ccc2nc(NS(C)(=O)=O)sc2c1 | 10.7 |
| O=C(CSC1CCCC1)N1CCN(C(=O)C2CC2c2ccccc2)CC1 (centres undefined) | -4.74 |
| CC(C)NC(=O)Nc1nc2c(s1)CN(C(=O)NCc1cccs1)CC2 | 33 |
| Cc1noc(CNC(=O)CN(C)c2nc3c(F)cccc3s2)n1 | 3.76 |
| COC(=O)N1CCc2ccccc2C1C(=O)NCc1ccccn1 (centres undefined) | -3.01 |
| O=C(C1CCC1)N1C[C@@H]2CN(c3ccccc3)C(=O)[C@@H]2C1 | 1.05 |
| CCc1cc(O)nc(C2CCCN(Cc3ccncc3)C2)n1 (centres undefined) | -7.05 |
| CC(=O)N1CC2(CCCN2Cc2ccc(Cl)cc2)Cc2ccccc21 (centres undefined) | 11.9 |
| CS(=O)(=O)N1CC2(CCN(CC3CCCCC3)CC2)Cc2ccccc21 | 6.25 |
| Cc1ccc(CN(C)Cc2ncc(C(C)(C)C)o2)o1 | -6.58 |
| N#CCCCn1cnc2c(F)cc(Br)cc2c1=O | 4.29 |
| CCc1cc(N2CCC(Nc3ccc4nnc(C)n4n3)CC2)ncn1 | 4.69 |
| Cc1c(Br)cccc1NC(=O)N(C)CCO | -24.5 |
| CCN1CCOC(CNCc2cnc(C(C)(C)C)s2)C1 (centres undefined) | -2.24 |
| CC(C(=O)NCc1ccc2c(c1)OCCO2)n1cncn1 (centres undefined) | -141 |
| CCCC(C#N)NC(=O)c1sccc1CC (centres undefined) | 12.7 |
| CC(C)(C)NC(=O)C1CCCCN1Cc1nccn1CC(F)(F)F (centres undefined) | 6.21 |

| Compound | cytotoxicity at 10 µM [%] |
| --- | --- |
| CCN(CC)C1CCN(C(=O)Nc2cc(F)c(OC)c(F)c2)C1 (centres undefined) | 4.55 |
| CCN1CCCN(S(=O)(=O)c2cc3ccccc3o2)CC1 | 3.53 |
| CNC(=O)NC(=O)CN1CCN(CC2CC2)c2ccccc21 | 10.4 |
| O=C(CNc1cc(-n2cnnn2)ccc1F)Nc1cc(F)ccc1F | -4.09 |
| COC(=O)C1CCCN1CC(=O)NCc1ccc(OCC(N)=O)cc1 (centres undefined) | 7.45 |
| CCOCCN1CCN(C(C)C(=O)Nc2ccnn2C(C)C)CC1 (centres undefined) | -7.87 |
| CN(C(=O)NCc1nccn1Cc1ccccc1)C1CC1 | -2.22 |
| NC(=O)NCC1CCCCN1C(=O)c1ccc(Cl)s1 (centres undefined) | -12.1 |
| Cc1ccccc1S(=O)(=O)NC(=O)C1(c2cccc(Cl)c2)CC1 | 1.97 |
| O=C(Nc1cc(CSCCO)ccn1)c1cc2ccccc2[nH]1 | 17.3 |
| COc1ccc(N(Cc2ccco2)C(=O)C2CCCO2)cc1F (centres undefined) | -3.51 |
| Cc1cc(C(C)NC(=O)Cn2nc(C)c3ccccc3c2=O)c(C)o1 (centres undefined) | -5.3 |
| Cc1cc(C(=O)NC2(c3ccc(Br)cc3)CC2)n(C)n1 | 56.7 |
| Cc1noc(C)c1CN(C)C(C)c1cccs1 (centres undefined) | -3.11 |
| Cc1nc(C)n(Cc2cccc(NC(=O)N(C)CCC(C)O)c2)n1 (centres undefined) | -6.64 |
| CCNC(=O)N1CCc2ccc(NC(=O)NCc3ccsc3)cc21 | -11.8 |
| O=S(=O)(NCC1CCN(CCN2CCOCC2)C1)c1ccccc1F (centres undefined) | -57.9 |
| Cn1c(=O)[nH]c(=O)c2cc(C(=O)N3CCCC3C3CCCC3)cnc21 (centres undefined) | 14 |
| Cc1nc(C2CCCN(C(=O)CN3CCCC3=O)C2)sc1C (centres undefined) | -6.96 |
| O=C(C1CCCc2[nH]ncc21)N1CCCCCC1 (centres undefined) | 4.65 |
| NC(=O)c1ccc(N2CCCCC2)c(NC(=O)c2cncc(Br)c2)c1 | -9.41 |
| CCCN1CCC(NC(=O)c2ccc(F)cc2I)CC1 | -11.8 |

| Compound | cytotoxicity at 10 µM [%] |
| --- | --- |
| Cc1cccc(N2CC[C@H]3CO[C@H](CN(C)Cc4ccco4)[C@H]3C2)n1 | 13.3 |
| COCc1cnc2n1CCN(C(=O)c1cc3cc(Cl)ccc3o1)C2C (centres undefined) | -112 |
| Cc1ncc(-c2ccnc(N[C@@H](C)CO)n2)c(C2CCCCC2)n1 | -20.7 |
| Cc1cc(=O)[nH]c(NCCNC(=O)c2ccccc2N2CCCC2)n1 | 0.998 |
| c1cc(-c2cncnc2)cc(-c2ccn(CC3CCNC3)n2)c1 (centres undefined) | 5.54 |
| Cc1cccnc1CN1CCN(C[C@]2(O)CCCN3CCCC[C@@H]32)CC1 | -0.418 |
| CCOC(=O)C1(Cc2cccc(Cl)c2)CCCN(Cc2ncc[nH]2)C1 (centres undefined) | -5.22 |
| CCOC(=O)CC(C)Nc1nc(C(C)(C)C)nc2c1cnn2C (centres undefined) | 6.51 |
| COc1ccc2[nH]nc(CN3CCN(Cc4cccc(F)c4)CC3)c2c1 | -8.14 |
| O=C(O)c1cn(CC2CCCN(c3nc4ccccc4s3)C2)nn1 (centres undefined) | -12.2 |
| CC(C)=CCCN1CCN(C)C2(CCC(=O)N(C)CC2)C1 (centres undefined) | -54 |
| Nc1nc(O)cc(N2CCC(c3cc(Cc4ccccc4)n[nH]3)CC2)n1 | 1.85 |
| CC(=O)Nc1ccc(CN2CCc3[nH]cnc3C2c2nccn2C)cc1 (centres undefined) | -182 |
| COc1coc(CN2CCCC(CCc3ccccc3C)C2)cc1=O (centres undefined) | -0.931 |
| COCCC1(C(=O)O)CCCN(C(=O)c2cnc3c(c2)CCCC3)C1 (centres undefined) | -44.5 |
| CC(C)N1CCC(CC(=O)N2CCC(C(O)c3nccn3C)CC2)CC1 (centres undefined) | -0.153 |
| O=c1cc(N2CCCC2)cnn1Cc1noc(C2CCCO2)n1 (centres undefined) | -59.8 |
| COc1ccc(-c2noc(CN3CCN(c4cnccn4)CC3)n2)cc1 | 6.58 |
| CN(CCC(C)(C)O)C(=O)C1CCC(=O)N(Cc2ccc(Cl)cc2)C1 (centres undefined) | 7.67 |
| Cc1ccc2[nH]c(=O)cc(C(=O)N[C@@H]3C[C@@H](CO)N(C)C3)c2c1 | 5.43 |
| CC(=O)NCCc1nc(C(C)C)nn1-c1ccncc1C | 3.26 |
| CN1CCN2C[C@@H](NC(=O)c3nc4ccccc4[nH]3)C[C@H]2C1 | -0.159 |

| Compound | cytotoxicity at 10 µM [%] |
| --- | --- |
| Cn1cc(CN2CCCC23CCN(c2nc4ccccc4s2)CC3)cn1 | 4.86 |
| OC1(CN2CCCCC2)CCN(c2nccc(C(F)(F)F)n2)C1 (centres undefined) | -7.07 |
| Cc1nc(CCCNC(=O)c2coc(CN3CCOCC3)c2)sc1C | -2.11 |
| COc1cccc(-c2noc(-c3ccc(NCCCN)nc3)n2)c1OC | -1.43 |
| CSc1ccccc1C(=O)N1CCN(C)C2(CCC(=O)N(C)CC2)C1 (centres undefined) | 3.84 |
| CNC(=O)c1sccc1S(=O)(=O)NC | 8.52 |
| O=S1(=O)CCC(n2cc(C3=CCN(CCc4ccccc4)CC3)cn2)C1 (centres undefined) | -2.64 |
| Cc1c(C(C)NC2CCN(C(C)C)CC2)cnn1-c1ccc(F)cc1F (centres undefined) | -6.58 |
| CC(Cn1cccn1)NCc1csc2c1CCCC2 (centres undefined) | -2.86 |
| O=C(C1CC1)N1CCc2c(ncnc2N2CCN3CCCC3C2)C1 (centres undefined) | -13.6 |
| Cc1ccc(-c2cccc(-c3ccn(CCN4CCCC4)n3)c2)nn1 | -8.74 |
| CCCc1cc(C(=O)N(C)Cc2cccc3ncccc23)n(C)n1 | -0.758 |
| Cn1ccnc1-c1ccccc1C(=O)N1CCc2c(nc(N)[nH]c2=O)C1 | -5.3 |
| C[C@@H]1CN(C(=O)c2ccc(C#N)nc2)C[C@@]1(O)C1CC1 | -28.8 |
| Cc1nnc(NC(=O)NCc2ccc(OC3CCCC3)nc2)s1 | 0.141 |
| CCc1c(C(=O)N2CCC(CC(N)=O)CC2)cnn1C(C)(C)C | 2.2 |
| CC(O)CN1CCN(Cc2coc(-c3ccc(Cl)cc3)n2)CC1 (centres undefined) | -7.42 |
| Cc1cnc(C(=O)N2CCCC(n3cccn3)C2)cn1 (centres undefined) | -0.29 |
| Cc1ccc(-n2nnc(C(=O)NCC(F)(F)F)c2C2CC2)cc1 | -6.94 |
| Cc1cccc(CNCc2ccc(NC(=O)NC(C)C)cc2)c1 | -3.03 |
| FC(F)(F)c1ccc(CN2CCN(Cc3cscn3)CC2)cc1 | -4.94 |
| Cc1nc(CN2CCCC(NCc3c(C)nc4sccn34)C2)no1 (centres undefined) | 6.21 |

| Compound | cytotoxicity at 10 µM [%] |
| --- | --- |
| CC(C(=O)NCCCN1CCCCCC1=O)n1cncn1 (centres undefined) | -20.9 |
| CN(Cc1cscn1)C1CCCN(Cc2noc(C3CC3)n2)C1 (centres undefined) | -2.77 |
| O=C(NCCn1ccnc1)c1cccc(F)c1 | -10 |
| Cc1nnc(NC(=O)NCc2ccc(N3CCN(C)CC3)nc2)s1 | -7.91 |
| Cc1cc(C)c(CNC(=O)N(C)Cc2sccc2C)c(=O)[nH]1 | -1.77 |
| CC(O)CN1CCN(Cc2cccc(C(=O)N(C)C)c2)CC1 (centres undefined) | -3.93 |
| Cc1cc(CN2CCCC2Cn2cncn2)no1 (centres undefined) | -10 |
| O[C@@H]1CN(Cc2ccc(F)c(F)c2)CC[C@H]1NCc1ccccn1 | 3.85 |
| CCOCc1ccc(CNC2=NCCCN2)cc1 | -51.5 |
| CN(C)CCOCC1CN(C(=O)N2CCCC2)Cc2ccnn2C1 (centres undefined) | 4.55 |
| CNC(=O)[C@H]1C[C@@H]2CN(S(=O)(=O)c3ccc(OC)cc3)C[C@@H]2N1C | -3.9 |
| Cc1nc(N2CCCC2)nc2c1CCN(Cc1nccn1C)CC2 | -130 |
| CCN1CCC(c2nc3ccc(NC4CCC4)cn3n2)CC1 | -121 |
| COCC1CC2(CCN(c3cccc(C)n3)CC2)CN1c1ncccn1 (centres undefined) | -108 |
| c1ccc(CN2CC[C@H]3[C@H]2CCN3c2ncccn2)nc1 | 1.24 |
| Cn1ccc(CN2CCC3(CC2)CC(Nc2cnccn2)CO3)n1 (centres undefined) | -2.66 |
| Cc1ccc(CN2C[C@@H]3CN(c4ncc(F)cn4)C[C@@H]3C2)cc1 | 1.86 |
| O=S1(=O)CCN(Cc2cccnc2)[C@H]2CCN(c3ncccn3)CC[C@H]21 | -11.2 |
| Cc1ccc(N2CC[C@H]3O[C@H](C(=O)N4CCCCO4)CC[C@H]32)nn1 | 10.1 |
| CCC1=N[C@@]2(CC[C@@H]3CN(Cc4ccccc4C)C[C@@H]32)C(=O)N1C | -107 |
| Fc1ccc(CNCC2OCCc3cn(CC4CC4)nc32)cc1 (centres undefined) | 0.925 |

— ChEMBL document CHEMBL4513216, “Probing the Open Global Health Chemical Diversity Library for Multistage-Active Starting Points for Next-Generation Antimalarials” (ACS Infect Dis, 2020)
